This note sets out measurements from PubChem BioAssay AID652278 (Broad Institute, 2013).

For the assay, the system named is T. cruzi CAI/72 in J774, trypomastigote emergence, microscopy. Put plainly: cidal versus static activity against T. cruzi amastigotes, late-stage follow-up, mechanism study, imaging, CAI/72 strain, J774 macrophages, dry powder, set 2 (AID 652278). Conditions: active compounds read high. In a few lines:
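Test system – J774 macrophages, 9000 rad-arrested, infected with T. cruzi CAI/72 · Technique – daily microscopic scoring of emerging trypomastigotes · Evaluation – slope, emergence day versus concentration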
With `CC(C)N1C[C@@H](CN(C)CCc2ccc(Cl)c(Cl)c2)Oc2c(NC(=O)c3ccncc3)cccc2C1=O`, the slope of emergence day vs concentration was 5.

For `CN(C)CC#Cc1cccc(-c2nc(C(=O)N[C@@H]3CCN(Cc4ccccc4)C3)cc3c2[C@@H](CCO)N(S(=O)C(C)(C)C)C3)c1` (stereo partly specified), the slope of emergence day vs concentration was 1.89.

For the molecule `CN(C)C(=O)c1cccc(-c2ccc([C@H]3[C@H](CO)N4CCCCN(C(=O)C5CCC5)C[C@@H]34)cc2)c1`, the slope of emergence day vs concentration was 1.89.

Take `CC(C)N1C[C@H](CN(C)Cc2ccc(Cl)cc2)Oc2c(NC(=O)c3ccncc3)cccc2C1=O`: the slope of emergence day vs concentration was 5.

Turning to `CC(C)N1C[C@@H](CN(C)Cc2ccc(Cl)c(Cl)c2)Oc2c(NC(=O)c3ccncc3)cccc2C1=O`, the slope of emergence day vs concentration is 5.

In the case of `CC(C)N1C[C@@H](CN(C)Cc2ccc(Cl)cc2)Oc2c(NC(=O)c3ccncc3)cccc2C1=O`, the slope of emergence day vs concentration is 5.

On to `CC(C)N1C[C@@H](CN(C)Cc2ccc(Cl)cc2)Oc2c(NC(=O)c3ccncc3)cc(F)cc2C1=O`, for which the slope of emergence day vs concentration is 5.

`CC(C)N1C[C@@H](CN(C)Cc2ccc(Oc3ccccc3)cc2)Oc2c(NC(=O)c3ccncc3)cccc2C1=O`: the slope of emergence day vs concentration was 5.

Turning to `CC(C)N1C[C@@H](CN(C)CCc2ccc(Cl)cc2)Oc2c(NC(=O)c3ccncc3)cccc2C1=O`, the slope of emergence day vs concentration is 5.

As for `CN(C)CC#Cc1cccc(-c2nc(C(=O)NCc3ccc4c(c3)OCO4)cc3c2[C@@H](CCO)N(S(=O)C(C)(C)C)C3)c1` (stereo partly specified), the slope of emergence day vs concentration was 2.02.

For `CC(C)N1C[C@@H](CN(C)Cc2ccc(Cl)cc2)Oc2c(C(=O)Nc3ccncc3)cccc2C1=O`, the slope of emergence day vs concentration is 5.
